In brackets after ≈: the same amount, converted by molar mass.
How the values were obtained:
SF-539 = test: Cytotoxicity against human SF539 cells after 72 hrs by SRB assay; type: functional; conditions: SF-539, 72 h
Plasmodium falciparum = test: Antimalarial activity against erythrocytic stage of Plasmodium falciparum NF54 infected in RBC after 48 hrs by [3H]-hypoxanthine incorporation assay; type: functional, organism-based
HT-29 = test: Cytotoxicity against human HT-29 cells after 72 hrs by SRB assay; type: functional; conditions: HT-29, 72 h
OVCAR-4 = test: Cytotoxicity against human OVCAR4 cells after 72 hrs by SRB assay; type: functional; conditions: OVCAR-4, 72 h
KM12 = test: Cytotoxicity against human KM12 cells after 72 hrs by SRB assay; type: functional; conditions: KM12, 72 h
A549 = test: Cytotoxicity against human A549 cells after 72 hrs by SRB assay; type: functional, cell-based; conditions: A549, 72 h
How it was run: (§1)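 Adherent cells grown at 37 °C and 5% CO2. Seeded at 1×10^4/well 24 h before dosing, then 72 h at 10–0.01 µg/mL final. Fixed with cold 50% TCA, stained with 0.4% SRB, dye extracted in 10 mM Tris, read at 540 nm.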

OVCAR-8 = test: Cytotoxicity against human OVCAR8 cells after 72 hrs by SRB assay; type: functional; conditions: OVCAR-8, 72 h
SF-295 = test: Cytotoxicity against human SF295 cells after 72 hrs by SRB assay; type: functional; conditions: SF-295, 72 h
MV4-11 = test: Antiproliferative activity against human MV4-11 cells after 72 hrs by MTT assay; type: functional, cell-based; conditions: MV4-11, 72 h
BALB/3T3 = test: Cytotoxicity against mouse BALB/3T3 cells after 72 hrs by SRB assay; type: cell-based; conditions: BALB/3T3, 72 h
How it was run: as §1, with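 “CO2. A549 and HCT116 were in RPMI 1640/OptiMEM (50:50) with 5% FBS; BALB/3T3 in Dulbecco medium with 10% FBS and pyruvate.” for “CO2.”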

L6 = test: Cytotoxicity against rat L6 cells after 70 hrs by alamar blue assay; conditions: L6, 70 h
MCF7 = test: Cytotoxicity against human MCF7 cells after 72 hrs by SRB assay; type: functional; conditions: MCF7, 72 h
OVCAR-5 = test: Cytotoxicity against human OVCAR5 cells after 72 hrs by SRB assay; type: functional; conditions: OVCAR-5, 72 h
HCC 2998 = test: Cytotoxicity against human HCC2998 cells after 72 hrs by SRB assay; type: functional; conditions: HCC 2998, 72 h
MKN-7 = test: Cytotoxicity against human MKN7 cells after 72 hrs by SRB assay; type: functional; conditions: MKN-7, 72 h
[1] = read-out: LC50 (the source's name)
[2] = read-out: pLC50 (the source's name) (converted)

`COc1ccc(C2O[C@]34CC(c5cccc(Cl)c5)OC(=O)C3=C[C@@]2(C)OO4)cc1` (some centres undefined) was tested. Which TGI (SF-539) did it give?
The TGI was 23 µM.

And the GI50 (SF-539; read-out: GI50)?
Its GI50 is 8.4 µM.

What about the CC50 (SF-539; [1]) of the same compound?
Its CC50 is 55 µM.

And the GI50 (SF-539; read-out: pGI50 (converted))?
The GI50 was 2.75 µM.

And the CC50 (SF-539; [2])?
The CC50 was 13.5 µM.

What about the IC50 (Plasmodium falciparum) of the same compound?
Its IC50 is 1.38 µg/mL (≈ 3.33 µM).

And the TGI (HT-29)?
The TGI was 48 µM.

And the GI50 (HT-29; read-out: GI50)?
Its GI50 is 15 µM.

And the CC50 (HT-29; [1])?
Its CC50 is 100 µM.

What about the GI50 (HT-29; read-out: pGI50 (converted)) of the same compound?
Its GI50 is 5.25 µM.

And the CC50 (HT-29; read-out: pLC50 (converted))?
The CC50 was greater than 100 µM.

And the TGI (OVCAR-4)?
Its TGI is 24 µM.

What about the GI50 (OVCAR-4; read-out: GI50) of the same compound?
Its GI50 is 9.2 µM.

And the CC50 (OVCAR-4; [1])?
The CC50 was 59 µM.

What about the GI50 (OVCAR-4; read-out: pGI50 (converted)) of the same compound?
Its GI50 is 1.55 µM.

What about the CC50 (OVCAR-4; [2]) of the same compound?
The CC50 was 41.7 µM.

And the TGI (KM12)?
The TGI was 51 µM.

And the GI50 (KM12; read-out: GI50)?
The GI50 was 25 µM.

What about the CC50 (KM12; [1]) of the same compound?
Its CC50 is 100 µM.

And the GI50 (KM12; read-out: pGI50 (converted))?
The GI50 was 17.8 µM.

What about the CC50 (KM12; [2]) of the same compound?
The CC50 was 85.1 µM.

And the IC50 (A549)?
Its IC50 is 10.2 µM.

What about the TGI (A549) of the same compound?
The TGI was 38 µM.

And the GI50 (A549; read-out: GI50)?
The GI50 was 18 µM.

What about the CC50 (A549; [1]) of the same compound?
The CC50 was 78 µM.

And the GI50 (A549; read-out: pGI50 (converted))?
The GI50 was 17.8 µM.

What about the CC50 (A549; [2]) of the same compound?
Its CC50 is 77.6 µM.

What about the TGI (OVCAR-8) of the same compound?
Its TGI is 41 µM.

What about the GI50 (OVCAR-8; read-out: GI50) of the same compound?
The GI50 was 12 µM.

And the CC50 (OVCAR-8; [1])?
Its CC50 is 100 µM.

What about the GI50 (OVCAR-8; read-out: pGI50 (converted)) of the same compound?
Its GI50 is 9.33 µM.

And the CC50 (OVCAR-8; read-out: pLC50 (converted))?
The CC50 was greater than 100 µM.

And the TGI (SF-295)?
Its TGI is 33 µM.

And the GI50 (SF-295; read-out: GI50)?
The GI50 was 18 µM.

And the CC50 (SF-295; [1])?
Its CC50 is 62 µM.

And the GI50 (SF-295; read-out: pGI50 (converted))?
Its GI50 is 18.2 µM.

What about the CC50 (SF-295; [2]) of the same compound?
The CC50 was 60.3 µM.

What about the IC50 (MV4-11) of the same compound?
Its IC50 is 0.549 µM.

And the IC50 (BALB/3T3)?
The IC50 was 8.97 µM.

And the IC50 (L6)?
Its IC50 is 0.46 µg/mL (≈ 1.11 µM).

What about the TGI (MCF7) of the same compound?
The TGI was 27 µM.

What about the GI50 (MCF7; read-out: GI50) of the same compound?
The GI50 was 11 µM.

And the CC50 (MCF7; [1])?
Its CC50 is 69 µM.

What about the GI50 (MCF7; read-out: pGI50 (converted)) of the same compound?
The GI50 was 10 µM.

And the CC50 (MCF7; [2])?
The CC50 was 87.1 µM.

And the TGI (OVCAR-5)?
The TGI was 17 µM.

And the GI50 (OVCAR-5; read-out: GI50)?
The GI50 was 5.3 µM.

And the CC50 (OVCAR-5; [1])?
The CC50 was 42 µM.

And the GI50 (OVCAR-5; read-out: pGI50 (converted))?
The GI50 was 2.75 µM.

What about the CC50 (OVCAR-5; [2]) of the same compound?
The CC50 was 26.3 µM.

What about the TGI (HCC 2998) of the same compound?
Its TGI is 30 µM.

And the GI50 (HCC 2998; read-out: GI50)?
Its GI50 is 15 µM.

What about the CC50 (HCC 2998; [1]) of the same compound?
The CC50 was 62 µM.

And the GI50 (HCC 2998; read-out: pGI50 (converted))?
Its GI50 is 6.31 µM.

And the CC50 (HCC 2998; [2])?
The CC50 was 61.7 µM.

And the TGI (MKN-7)?
Its TGI is 31 µM.

And the GI50 (MKN-7; read-out: GI50)?
The GI50 was 10 µM.

And the CC50 (MKN-7; [1])?
Its CC50 is 97 µM.

And the GI50 (MKN-7; read-out: pGI50 (converted))?
The GI50 was 3.47 µM.

What about the CC50 (MKN-7; [2]) of the same compound?
Its CC50 is 89.1 µM.

What does the source list for `COc1ccc(C2O[C@]34CC(c5cccc(OC)c5)OC(=O)C3=C[C@@]2(C)OO4)cc1` (some centres undefined)?
TGI (SF-539): 5.4 µM; GI50 (SF-539; read-out: GI50): 2.8 µM; CC50 (SF-539; [1]): 14 µM; TGI (HT-29): 27 µM; GI50 (HT-29; read-out: GI50): 5.2 µM; CC50 (HT-29; [1]): 100 µM; TGI (OVCAR-4): 11 µM; GI50 (OVCAR-4; read-out: GI50): 1.5 µM; CC50 (OVCAR-4; [1]): 42 µM; TGI (KM12): 39 µM; GI50 (KM12; read-out: GI50): 18 µM; CC50 (KM12; [1]): 85 µM; TGI (A549): 37 µM; GI50 (A549; read-out: GI50): 18 µM; CC50 (A549; [1]): 72 µM; TGI (OVCAR-8): 38 µM; GI50 (OVCAR-8; read-out: GI50): 9.4 µM; CC50 (OVCAR-8; [1]): 100 µM; TGI (SF-295): 33 µM; GI50 (SF-295; read-out: GI50): 18 µM; CC50 (SF-295; [1]): 60 µM; IC50 (MV4-11): 4.68 µM; TGI (MCF7): 29 µM; GI50 (MCF7; read-out: GI50): 10 µM; CC50 (MCF7; [1]): 87 µM; TGI (OVCAR-5): 7.4 µM; GI50 (OVCAR-5; read-out: GI50): 2.8 µM; CC50 (OVCAR-5; [1]): 27 µM; TGI (HCC 2998): 22 µM; GI50 (HCC 2998; read-out: GI50): 6.3 µM; CC50 (HCC 2998; [1]): 62 µM; TGI (MKN-7): 14 µM; GI50 (MKN-7; read-out: GI50): 3.4 µM; CC50 (MKN-7; [1]): 90 µM
